Experimental data as given in ChEMBL document CHEMBL3580554, “Design, synthesis, and anticonvulsant activity of new hybrid compounds derived from 2-(2,5-dioxopyrrolidin-1-yl)propanamides and 2-(2,5-dioxopyrrolidin-1-yl)butanamides” (J Med Chem, 2015).

What was measured:
Liver microsome = test: Drug level in human liver microsomes treated with 50 uM 1-(1-Oxo-1-{4-[3-(trifluoromethyl)phenyl]piperazin-1-yl}-propan-2-yl)pyrrolidine-2,5-dione assessed as compound formation in presence of NADPH regeneration system pre-incubated at 37 degC for 5 min and measured 2 hrs after post NADPH system addition by UPLC and LC-MS/MS method; type: ADME
Procedure, shortened: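 The compound was incubated 2 h with human liver microsomes. Metabolites were detected by full-scan chromatogram and identified by LC/MS from their [M+H]+ molecular masses.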

Rattus norvegicus [1] = species on record: Rattus norvegicus; test: Inhibition of [125I]omega-conotoxin GVIA binding to N-type calcium channel in rat cerebral cortex synaptosomes at 100 uM incubated for 30 mins by scintillation counting based radioligand displacement assay; type: subcellular
Rattus norvegicus [2] = species on record: Rattus norvegicus; test: Inhibition of [3H]BTX binding to sodium channel site 2 in rat cerebral cortex synaptosomes at 100 uM incubated for 60 mins by scintillation counting based radioligand displacement assay; type: subcellular
Procedure, shortened: (§1)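 Synaptoneurosomal preparations from rat cerebral cortex were used. The read-out was inhibition of specific [3H]BTX binding to the voltage-sensitive sodium channel (site 2), expressed as % inhibition of control specific binding. Compounds were tested at 1, 10, 100 and 500 μM. Inhibition above 50% was taken as significant.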

Rattus norvegicus [3] = species on record: Rattus norvegicus; test: Inhibition of [3H]BTX binding to sodium channel site 2 in rat cerebral cortex synaptosomes at 1 uM incubated for 60 mins by scintillation counting based radioligand displacement assay; type: subcellular; procedure, shortened: as §1
Rattus norvegicus [4] = species on record: Rattus norvegicus; test: Inhibition of [3H]BTX binding to sodium channel site 2 in rat cerebral cortex synaptosomes at 10 uM incubated for 60 mins by scintillation counting based radioligand displacement assay; type: subcellular; procedure, shortened: as §1
Rattus norvegicus [5] = species on record: Rattus norvegicus; test: Inhibition of [3H]BTX binding to sodium channel site 2 in rat cerebral cortex synaptosomes at 500 uM incubated for 60 mins by scintillation counting based radioligand displacement assay; type: subcellular; procedure, shortened: as §1
Mus musculus [6] = test: Anticonvulsant activity in Swiss mouse assessed as protection against seizures at 100 mg/kg, ip dosed 0.25 hrs before initiation of maximal electroconvulsions by maximal electroshock test; type: functional
Procedure, shortened: (§2)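 Mice were dosed i.p. at a fixed 300 or 100 mg/kg (6 Hz: 100 mg/kg only). Protection was then scored against MES, sc PTZ or 6 Hz seizures at pretreatment times of 0.25, 0.5, 1 and 2 h. Groups were four mice, scored as number protected / number tested. This also gives the time course and time of peak effect.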

Mus musculus [7] = test: Anticonvulsant activity in Swiss mouse assessed as protection against seizures at 300 mg/kg, ip dosed 1 hr before initiation of maximal electroconvulsions by maximal electroshock test; type: functional; procedure, shortened: as §2
Mus musculus [8] = test: Anticonvulsant activity in Swiss mouse assessed as protection against seizures at 100 mg/kg, ip dosed 2 hrs before initiation of maximal electroconvulsions by maximal electroshock test; type: functional; procedure, shortened: as §2
Mus musculus [9] = test: Anticonvulsant activity in Swiss mouse assessed as protection against seizures at 100 mg/kg, ip dosed 1 hr before initiation of maximal electroconvulsions by maximal electroshock test; type: functional; procedure, shortened: as §2
Mus musculus [10] = test: Anticonvulsant activity in Swiss mouse assessed as protection against seizures at 300 mg/kg, ip dosed 2 hrs before initiation of maximal electroconvulsions by maximal electroshock test; type: functional; procedure, shortened: as §2
Mus musculus [11] = test: Anticonvulsant activity in Swiss mouse assessed as protection against seizures at 300 mg/kg, ip dosed 0.25 hrs before initiation of maximal electroconvulsions by maximal electroshock test; type: functional; procedure, shortened: as §2
Mus musculus [12] = test: Anticonvulsant activity in Swiss mouse assessed as protection against seizures at 300 mg/kg, ip dosed 0.5 hrs before initiation of maximal electroconvulsions by maximal electroshock test; type: functional; procedure, shortened: as §2
Mus musculus [13] = test: Anticonvulsant activity in ip dosed Swiss mouse assessed as protection against seizures measured at 0.25 hrs of time to peak effect by maximal electroshock test; type: functional
Procedure, shortened: (§3)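 Median effective doses (ED50, mg/kg) were determined i.p. in mice at the time of peak effect in the MES, sc PTZ or 6 Hz tests. Only compounds giving at least 50% protection at 100 mg/kg in that test were taken forward.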

Mus musculus [14] = test: Anticonvulsant activity in Swiss mouse assessed as protection against seizures at 100 mg/kg, ip dosed 0.5 hrs before initiation of maximal electroconvulsions by maximal electroshock test; type: functional; procedure, shortened: as §2
Mus musculus [15] = test: Anticonvulsant activity in ip dosed Swiss mouse assessed as protection against seizures measured at 0.5 hrs of time to peak effect by maximal electroshock test; type: functional; procedure, shortened: as §3
Mus musculus [16] = species on record: Mus musculus; test: Protective index, ratio of neurotoxic TD50 in Swiss mouse by Chimney test to anticonvulsant ED50 in Swiss mouse measured at 0.5 hrs of time to peak effect by 6 Hz test by 6 Hz psychomotor seizure test; type: functional
Procedure, shortened: (§4)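 Protective index was calculated as TD50 (chimney test, mouse, i.p.) divided by ED50 from the matching MES, sc PTZ or 6 Hz test, both taken at the time of peak effect.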

[17] = Toxicity in ip dosed Swiss mouse assessed as induction of motor performance impairment measured within 60 seconds measured at 0.5 hrs of time to peak effect by Chimney test; type: organism-based; settings: in vivo
Procedure, shortened: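 Neurotoxicity was measured i.p. in mice by the chimney test for motor impairment. It was given as the median neurotoxic dose (TD50, mg/kg) at the time of peak effect.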

Mus musculus [18] = test: Anticonvulsant activity in ip dosed Swiss mouse assessed as protection against seizures measured at 0.5 hrs of time to peak effect by subcutaneous pentylenetetrazole seizure test; type: functional; procedure, shortened: as §3
Mus musculus [19] = species on record: Mus musculus; test: Protective index, ratio of neurotoxic TD50 in Swiss mouse by Chimney test to anticonvulsant ED50 in Swiss mouse measured at 0.5 hrs of time to peak effect by maximal electroshock test; procedure, shortened: as §4
Mus musculus [20] = test: Anticonvulsant activity in ip dosed Swiss mouse assessed as protection against seizures measured at 0.5 hrs of time to peak effect by 6 Hz test by 6 Hz psychomotor seizure test; type: functional; procedure, shortened: as §3

SMILES | Activity (Mus musculus [6]) [%] | Activity (Mus musculus [7]) [%] | Activity (Mus musculus [8]) [%] | Activity (Mus musculus [9]) [%] | Activity (Mus musculus [10]) [%] | Activity (Mus musculus [11]) [%] | Activity (Mus musculus [12]) [%] | Activity (Mus musculus [14]) [%] | also measured
CC(C(=O)N1C=CN(c2cccc(C(F)(F)F)c2)CC1)N1C(=O)CCC1=O (stereo not drawn) |  |  |  |  |  |  |  |  | Drug metabolism (Liver microsome): metabolite_detected
O=C(C(CO)N1C(=O)CC(O)C1=O)N1C=CN(c2cccc(C(F)(F)F)c2)CC1 (stereo not drawn) |  |  |  |  |  |  |  |  | Drug metabolism (Liver microsome): metabolite_detected
O=C(C(CO)N1C(=O)CCC1O)N1CCN(c2cccc(C(F)(F)F)c2)CC1 (stereo not drawn) |  |  |  |  |  |  |  |  | Drug metabolism (Liver microsome): metabolite_detected
CC(C(=O)N1CCN(c2ccc(O)c(C(F)(F)F)c2)CC1)N1C(=O)CCC1=O (stereo not drawn) |  |  |  |  |  |  |  |  | Drug metabolism (Liver microsome): metabolite_detected
CC1(C)O[C@@H]2[C@@H](CO[C@@]3(COS(N)(=O)=O)OC(C)(C)O[C@@H]23)O1 |  |  |  |  |  |  |  |  | inhibition (Rattus norvegicus [1]): 3.1%
NC(=O)N1c2ccccc2C=Cc2ccccc21 |  |  |  |  |  |  |  |  | inhibition (Rattus norvegicus [2]): 17.4%; inhibition (Rattus norvegicus [3]): 2.7%; inhibition (Rattus norvegicus [4]): 4.6%; inhibition (Rattus norvegicus [5]): 33.6%
CC(C(=O)N1CCN(c2ccccc2)CC1)N1C(=O)CCC1=O (racemic) | 50 | 50 | 0 | 0 | 0 | 100 | 50 | 0 | ED50 (Mus musculus [13]): 164 mg/kg
CC(C(=O)N1CCN(c2ccccc2Cl)CC1)N1C(=O)CCC1=O (racemic) |  | 25 |  |  | 0 | 0 | 0 |  | 
CC(C(=O)N1CCN(c2ccc(Cl)cc2)CC1)N1C(=O)CCC1=O (racemic) | 50 | 0 | 0 | 0 | 0 | 100 | 100 | 25 | 
CC(C(=O)N1CCN(c2ccccc2F)CC1)N1C(=O)CCC1=O (racemic) | 75 | 50 | 0 | 0 | 25 | 100 | 50 | 0 | ED50 (Mus musculus [13]): 151 mg/kg
CC(C(=O)N1CCN(c2cccc(F)c2)CC1)N1C(=O)CCC1=O (racemic) | 75 | 75 | 0 | 0 | 100 | 100 | 50 | 0 | ED50 (Mus musculus [13]): 137 mg/kg
CC(C(=O)N1CCN(c2ccc(F)cc2)CC1)N1C(=O)CCC1=O (racemic) | 75 | 25 | 0 | 0 | 50 | 100 | 50 | 0 | ED50 (Mus musculus [13]): 130 mg/kg
CC(C(=O)N1CCN(c2ccc(C(F)(F)F)cc2)CC1)N1C(=O)CCC1=O (racemic) |  | 0 |  |  | 0 | 25 | 25 |  | 
Cc1cccc(N2CCN(C(=O)C(C)N3C(=O)CCC3=O)CC2)c1 (racemic) | 0 | 0 | 0 | 0 | 0 | 100 | 50 | 0 | 
COc1cccc(N2CCN(C(=O)C(C)N3C(=O)CCC3=O)CC2)c1 (racemic) | 25 | 0 | 0 | 0 | 0 | 75 | 50 | 0 | 
CC(C(=O)N1CCOCC1)N1C(=O)CCC1=O (racemic) |  | 0 |  |  | 0 | 0 | 0 |  | 
CCC(C(=O)N1CCN(c2ccccc2)CC1)N1C(=O)CCC1=O (racemic) | 25 | 75 | 0 | 0 | 25 | 75 | 75 | 25 | ED50 (Mus musculus [13]): 149 mg/kg
CCC(C(=O)N1CCN(c2ccccc2Cl)CC1)N1C(=O)CCC1=O (racemic) |  | 50 |  |  | 0 | 50 | 25 |  | 
CCC(C(=O)N1CCN(c2cccc(Cl)c2)CC1)N1C(=O)CCC1=O (racemic) | 50 | 100 | 0 | 0 | 25 | 75 | 50 | 50 | ED50 (Mus musculus [15]): 138 mg/kg
CCC(C(=O)N1CCN(c2ccc(Cl)cc2)CC1)N1C(=O)CCC1=O (racemic) |  | 25 |  |  | 25 | 0 | 0 |  | 
CCC(C(=O)N1CCN(c2ccccc2F)CC1)N1C(=O)CCC1=O (racemic) | 0 | 50 | 0 | 0 | 0 | 100 | 100 | 0 | 
CCC(C(=O)N1CCN(c2cccc(F)c2)CC1)N1C(=O)CCC1=O (racemic) | 0 | 75 | 0 | 0 | 0 | 75 | 100 | 0 | 
CCC(C(=O)N1CCN(c2ccc(F)cc2)CC1)N1C(=O)CCC1=O (racemic) |  | 25 |  |  | 0 | 0 | 25 |  | 
CCC(C(=O)N1CCN(c2ccccc2C(F)(F)F)CC1)N1C(=O)CCC1=O (racemic) |  | 0 |  |  | 0 | 25 | 25 |  | 
CCC(C(=O)N1CCN(c2ccc(C(F)(F)F)cc2)CC1)N1C(=O)CCC1=O (racemic) |  | 0 |  |  | 0 | 25 | 0 |  | 
CCC(C(=O)N1CCN(c2cccc(C)c2)CC1)N1C(=O)CCC1=O (racemic) | 50 | 75 | 0 | 0 | 0 | 100 | 100 | 0 | 
CCC(C(=O)N1CCN(c2cccc(OC)c2)CC1)N1C(=O)CCC1=O (racemic) |  | 0 |  |  | 0 | 25 | 0 |  | 
CCC(C(=O)N1CCOCC1)N1C(=O)CCC1=O (racemic) |  | 0 |  |  | 0 | 0 | 0 |  | 
COC[C@@H](NC(C)=O)C(=O)NCc1ccccc1 [LACOSAMIDE] |  |  |  |  |  |  |  |  | Ratio TD50/ED50 (Mus musculus [16]): 5.26; ED50 (Mus musculus [15]): 9.4 mg/kg; TD50 at 0.5 h [17]: 33.7 mg/kg; ED50 (Mus musculus [18]): > 500 mg/kg; Ratio TD50/ED50 (Mus musculus [19]): 3.6; ED50 (Mus musculus [20]): 6.4 mg/kg
CCCC(CCC)C(=O)O [VALPROIC ACID] |  |  |  |  |  |  |  |  | ED50 (Mus musculus [20]): 130 mg/kg
